Measured values reported in ChEMBL document CHEMBL1833887, “Synthesis and evaluation of 7-substituted 4-aminoquinoline analogues for antimalarial activity” (J Med Chem, 2011).
≈ marks a conversion by molar mass, not a printed value.

How the values were obtained:
[1] = Solubility of the compound at pH 7.4 after 18 hrs by UV spectroscopic analysis; format: physicochemical; settings: buffer
How it was run: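 Kinetic solubility. A 10 mM stock is diluted 1:100 into PBS pH 7.4 and incubated 18 h at room temperature, then filtered; the filtrate is mixed 1:1 with 1-propanol. UV spectrum (250–500 nm) compared by AUC with a 1-propanol/PBS reference. Single experiment in triplicate.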

[2] = Permeability of the compound at pH 7.4 after 30 mins by PAMPA; format: ADME; settings: read-out: permeability
How it was run: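 PAMPA at pH 7.4. A 10 mM DMSO stock is diluted into system solution buffer; its UV spectrum serves as reference. Membrane painted with GIT lipid, acceptor chamber holds acceptor solution buffer. Sandwich stirred for 30 min, aqueous boundary layer set to 40. Donor and acceptor UV spectra read at 250–500 nm. Permeability coefficient from the AUCs of reference, donor and acceptor. Single experiment in triplicate.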

[3] = Dissociation constant, pKa of the compound; format: physicochemical
Plasmodium falciparum [4] = assay: Antimalarial activity against chloroquine-sensitive Plasmodium falciparum 3D7 infected in human erythrocytes assessed as reduction in parasitemia after 72 hrs by spectrophotometry; format: functional, organism-based; settings: 3D7, 72 h
Plasmodium falciparum [5] = assay: Antimalarial activity against chloroquine-resistant Plasmodium falciparum K1 infected in human erythrocytes assessed as reduction in parasitemia after 72 hrs by spectrophotometry; format: functional, organism-based; settings: K1, 72 h
Plasmodium falciparum [6] = assay: Ratio of EC50 for chloroquine-resistant Plasmodium falciparum K1 infected in human erythrocytes to EC50 for chloroquine-sensitive Plasmodium falciparum 3D7 infected in human erythrocytes; format: functional
HepG2 = assay: Cytotoxicity against human HepG2 cells assessed as intracellular ATP level after 72 hrs by Celltiter-Glo luminescent assay; format: cell-based; settings: HepG2, 72 h
[7] = Ratio of EC50 for human HepG2 cells to EC50 for Plasmodium falciparum 3D7 infected in human erythrocytes
[8] = Ratio of EC50 for human HepG2 cells to EC50 for Plasmodium falciparum K1 infected in human erythrocytes

SMILES | solubility at 18 h [1] | Papp at 0.5 h [2] | pKa [3] | EC50 (Plasmodium falciparum [4]) | EC50 (Plasmodium falciparum [5]) | Ratio EC50 (Plasmodium falciparum [6]) | EC50 (HepG2) | Ratio EC50 [7] | Ratio EC50 [8]
CN(C)c1cccc(Oc2ccc3c(NCCCNCc4ccc5c(c4)OCO5)ccnc3c2)c1 | 14.5 µM (≈ 6.82 µg/mL) | 317 ×10⁻⁶ cm/s | 9.28 | 1360 nM | 3930 nM | 2.9 | 16000 nM | 12 | 4
c1coc(CNCCCNc2ccnc3cc(C4CCCCC4)ccc23)c1 | 4.2 µM (≈ 1.53 µg/mL) | 23 ×10⁻⁶ cm/s | 9.47 | 118 nM | 3900 nM | 33.1 | 4760 nM | 40.4 | 1.2
COc1ccc(F)cc1CNCCCNc1ccnc2cc(Cc3ccccc3)ccc12 | 4.2 µM (≈ 1.8 µg/mL) | 23 ×10⁻⁶ cm/s | 9.47 | 11 nM | 1420 nM | 129.5 | 7990 nM | 726.7 | 5.6
COc1cccc(CNCCCNc2ccnc3cc(CCC(C)C)ccc23)c1O | 4.2 µM (≈ 1.71 µg/mL) | 23 ×10⁻⁶ cm/s | 9.47 | 22 nM | 8000 nM | 365.3 | 5390 nM | 245.9 | 0.7
COc1ccc(F)cc1CNCCCNc1ccnc2cc(Oc3cccc(N(C)C)c3)ccc12 | 14.5 µM (≈ 6.88 µg/mL) | 317 ×10⁻⁶ cm/s | 9.28 | 7 nM | 31 nM | 4.7 | 3300 nM | 514 | 110
COc1cccc(CNCCCNc2ccnc3cc(Oc4ccc(Cl)cc4)ccc23)c1O | 14.5 µM (≈ 6.73 µg/mL) | 317 ×10⁻⁶ cm/s | 9.28 | 11 nM | 785 nM | 70.7 | 5700 nM | 514 | 7
c1cc(NCCCNCc2ccc3c(c2)OCO3)c2ccc(C3CCCCC3)cc2n1 | 4.2 µM (≈ 1.75 µg/mL) | 23 ×10⁻⁶ cm/s | 9.47 | 128 nM | 4710 nM | 36.7 | 3020 nM | 23.6 | 0.6
Clc1ccc(Oc2ccc3c(NCCCNCc4ccco4)ccnc3c2)cc1 | 14.5 µM (≈ 5.91 µg/mL) | 317 ×10⁻⁶ cm/s | 9.28 | 40 nM | 793 nM | 19.8 | 7800 nM | 194 | 10
CC(C)(C)c1ccc(-c2ccc3c(NCCCNCc4ccc5c(c4)OCO5)ccnc3c2)cc1 | 32 µM (≈ 15 µg/mL) | 237 ×10⁻⁶ cm/s | 9.47 | 223 nM | 490 nM | 2.2 | 1370 nM | 6.2 | 2.8
c1coc(CNCCCNc2ccnc3cc(Cc4ccc5c(c4)OCO5)ccc23)c1 | 32 µM (≈ 13.3 µg/mL) | 237 ×10⁻⁶ cm/s | 9.47 | 19 nM | 46 nM | 2.4 | 6500 nM | 340.2 | 142.2
CCC(CC)c1ccc2c(NCCCNCc3ccc4c(c3)OCO4)ccnc2c1 | 4.2 µM (≈ 1.7 µg/mL) | 23 ×10⁻⁶ cm/s | 9.47 | 27 nM | 1060 nM | 39.5 | 6350 nM | 235.1 | 6
COc1cccc(CNCCCNc2ccnc3cc(CCc4ccccc4)ccc23)c1O | 4.2 µM (≈ 1.85 µg/mL) | 23 ×10⁻⁶ cm/s | 9.47 | 17 nM | 5520 nM | 324.5 | 6800 nM | 400 | 1.2
COc1cccc(CNCCCNc2ccnc3cc(CC(C)C)ccc23)c1O | 4.2 µM (≈ 1.65 µg/mL) | 23 ×10⁻⁶ cm/s | 9.47 | 20 nM | 8130 nM | 402.5 | 2920 nM | 144.5 | 0.4
CN(C)c1cccc(Oc2ccc3c(NCCCNCc4ccco4)ccnc3c2)c1 | 14.5 µM (≈ 6.04 µg/mL) | 317 ×10⁻⁶ cm/s | 9.28 | 27 nM | 155 nM | 5.7 | 16000 nM | 588 | 103
COc1cccc(CNCCCNc2ccnc3cc(Cc4ccc(C#N)cc4)ccc23)c1O | 4.2 µM (≈ 1.9 µg/mL) | 23 ×10⁻⁶ cm/s | 9.47 | 11 nM | 5440 nM | 514 | 7150 nM | 674.8 | 1.3
COc1cccc(CNCCCNc2ccnc3cc(C4CCCCC4)ccc23)c1O | 4.2 µM (≈ 1.76 µg/mL) | 23 ×10⁻⁶ cm/s | 9.47 | 19 nM | 16000 nM | 864.9 | 1080 nM | 58.1 | 0.1
Fc1ccc(-c2ccc3c(NCCCNCc4ccco4)ccnc3c2)cc1 | 32 µM (≈ 12 µg/mL) | 237 ×10⁻⁶ cm/s | 9.47 | 32 nM | 69 nM | 2.1 | 7760 nM | 240.4 | 113.2
CC(C)CCc1ccc2c(NCCCNCc3ccco3)ccnc2c1 | 4.2 µM (≈ 1.48 µg/mL) | 23 ×10⁻⁶ cm/s | 9.47 | 176 nM | 4600 nM | 26.1 | 11200 nM | 63.7 | 2.4
c1ccc(Cc2ccc3c(NCCCNCc4ccco4)ccnc3c2)cc1 | 4.2 µM (≈ 1.56 µg/mL) | 23 ×10⁻⁶ cm/s | 9.47 | 40 nM | 3550 nM | 89.9 | 16000 nM | 405.1 | 4.5
COc1cccc(CNCCCNc2ccnc3cc(Cc4ccccc4)ccc23)c1O | 4.2 µM (≈ 1.8 µg/mL) | 23 ×10⁻⁶ cm/s | 9.47 | 17 nM | 6970 nM | 400.6 | 5720 nM | 328.6 | 0.8
c1ccc(CCc2ccc3c(NCCCNCc4ccc5c(c4)OCO5)ccnc3c2)cc1 | 4.2 µM (≈ 1.85 µg/mL) | 23 ×10⁻⁶ cm/s | 9.47 | 13 nM | 1530 nM | 117.1 | 4980 nM | 380.3 | 3.2
